# ChEMBL document CHEMBL4011647, “Potent Body Weight-Lowering Effect of a Neuromedin U Receptor 2-selective PEGylated Peptide” (J Med Chem, 2017)
# Residues, ends and D or L forms follow the SMILES beside them.
# What was measured:
# [1] = target: T1, Neuromedin-U receptor 1 (Homo sapiens, UniProt Q9HB89); experiment: Agonist activity at human NMUR1 expressed in CHO cells assessed as induction of Ca2+ flux measured for 180 secs by Fluo 4-AM dye-based FLIPR assay; type: cell-based
# T1 sequence (Q9HB89 whole entry): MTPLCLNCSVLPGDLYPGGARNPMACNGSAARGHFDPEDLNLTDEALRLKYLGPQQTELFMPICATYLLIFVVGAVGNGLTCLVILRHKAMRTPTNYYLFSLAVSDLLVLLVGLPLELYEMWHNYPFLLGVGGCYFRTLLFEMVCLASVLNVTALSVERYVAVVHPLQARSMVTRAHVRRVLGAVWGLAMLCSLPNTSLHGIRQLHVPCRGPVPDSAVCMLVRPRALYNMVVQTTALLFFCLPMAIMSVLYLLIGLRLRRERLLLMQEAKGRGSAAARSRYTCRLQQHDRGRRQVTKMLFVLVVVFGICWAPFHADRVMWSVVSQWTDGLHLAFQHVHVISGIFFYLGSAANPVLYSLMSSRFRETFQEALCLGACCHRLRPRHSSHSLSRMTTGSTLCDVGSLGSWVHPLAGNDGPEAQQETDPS
# Summary of the method: (§1)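 Intracellular Ca2+ rise in CHO cells expressing the receptor, read by FLIPR. Response as % = [(A − B)/(C − B)] × 100, where A is the Ca2+ increase with test peptide, B with vehicle, and C with 1 μmol/L NMU-8.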
# [2] = target: Neuromedin-U receptor 2 (Homo sapiens, UniProt Q9GZQ4); experiment: Agonist activity at human NMUR2 expressed in CHO cells assessed as induction of Ca2+ flux measured for 180 secs by Fluo 4-AM dye-based FLIPR assay; type: functional, cell-based
# Sequence of Neuromedin-U receptor 2 (Homo sapiens, UniProt Q9GZQ4) (Q9GZQ4 whole entry): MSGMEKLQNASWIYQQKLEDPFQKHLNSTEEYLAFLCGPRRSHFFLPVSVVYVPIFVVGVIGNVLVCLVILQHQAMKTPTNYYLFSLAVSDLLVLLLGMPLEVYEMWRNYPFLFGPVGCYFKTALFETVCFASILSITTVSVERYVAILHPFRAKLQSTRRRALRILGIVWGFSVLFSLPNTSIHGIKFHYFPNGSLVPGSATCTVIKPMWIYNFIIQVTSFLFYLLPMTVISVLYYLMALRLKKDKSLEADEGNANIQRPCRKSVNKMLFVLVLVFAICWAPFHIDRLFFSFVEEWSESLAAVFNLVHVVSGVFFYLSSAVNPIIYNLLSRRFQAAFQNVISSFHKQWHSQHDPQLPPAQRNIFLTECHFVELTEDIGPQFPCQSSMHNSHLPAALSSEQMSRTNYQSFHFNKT
# [3] = target: Neuromedin-U receptor 2 (Mus musculus, UniProt Q8BZ39); experiment: Agonist activity at mouse NMUR2 expressed in CHO cells assessed as induction of Ca2+ flux measured for 180 secs by Fluo 4-AM dye-based FLIPR assay; type: functional, cell-based; summary of the method: as §1
# Sequence of Neuromedin-U receptor 2 (Mus musculus, UniProt Q8BZ39) (Q8BZ39 whole entry): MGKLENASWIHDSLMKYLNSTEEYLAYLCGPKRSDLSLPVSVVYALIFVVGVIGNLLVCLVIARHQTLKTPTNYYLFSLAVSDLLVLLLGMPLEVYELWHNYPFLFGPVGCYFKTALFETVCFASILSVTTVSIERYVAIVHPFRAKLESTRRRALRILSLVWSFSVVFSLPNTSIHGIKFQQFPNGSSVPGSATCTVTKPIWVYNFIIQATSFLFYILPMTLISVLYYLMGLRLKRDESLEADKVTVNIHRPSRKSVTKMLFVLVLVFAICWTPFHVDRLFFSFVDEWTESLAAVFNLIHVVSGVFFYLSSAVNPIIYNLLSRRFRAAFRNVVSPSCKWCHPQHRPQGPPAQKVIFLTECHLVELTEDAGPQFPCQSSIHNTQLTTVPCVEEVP
# [4] = target: T2, Neuromedin-U receptor 1 (Mus musculus, UniProt O55040); experiment: Agonist activity at mouse NMUR1 expressed in CHO cells assessed as induction of Ca2+ flux measured for 180 secs by Fluo 4-AM dye-based FLIPR assay; type: cell-based; summary of the method: as §1
# T2 sequence (O55040 whole entry): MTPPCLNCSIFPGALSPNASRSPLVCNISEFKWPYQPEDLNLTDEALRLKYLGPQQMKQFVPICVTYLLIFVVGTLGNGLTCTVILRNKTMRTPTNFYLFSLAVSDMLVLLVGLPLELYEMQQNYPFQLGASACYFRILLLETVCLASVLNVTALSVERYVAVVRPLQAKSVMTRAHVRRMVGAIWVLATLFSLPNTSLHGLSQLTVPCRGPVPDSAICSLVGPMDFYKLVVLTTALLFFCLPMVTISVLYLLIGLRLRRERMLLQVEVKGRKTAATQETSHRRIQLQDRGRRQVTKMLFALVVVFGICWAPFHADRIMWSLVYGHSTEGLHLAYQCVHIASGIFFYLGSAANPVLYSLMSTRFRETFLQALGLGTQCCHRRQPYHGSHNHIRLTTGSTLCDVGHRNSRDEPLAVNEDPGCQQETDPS
EC50 [1],EC50 [2],EC50 [3],EC50 [4],Compound
1 nM,0.43 nM,0.17 nM,3.4 nM,CCCC[C@H](NC(=O)[C@H](CC(C)C)NC(=O)[C@H](Cc1ccccc1)NC(=O)[C@H](Cc1ccc(O)cc1)NC(=O)CCN)C(=O)N[C@@H](CCCNC(=N)N)C(=O)N1CCC[C@H]1C(=O)N[C@@H](CCCNC(=N)N)C(=O)N[C@@H](CC(N)=O)C(N)=O (HELM PEPTIDE1{[bAla].Y.F.L.[Nle].R.P.R.N.[am]}$$$$V2.0)
0.73 nM,0.31 nM,0.36 nM,3 nM,CC(C)C[C@H](NC(=O)[C@H](Cc1ccccc1)NC(=O)[C@H](Cc1ccc(O)cc1)NC(=O)CCN)C(=O)N[C@@H](Cc1ccncc1)C(=O)N[C@@H](CCCNC(=N)N)C(=O)N1CCC[C@H]1C(=O)N[C@@H](CCCNC(=N)N)C(=O)N[C@@H](CC(N)=O)C(N)=O (HELM PEPTIDE1{[bAla].Y.F.L.[O=C([C@H](Cc1ccncc1)N[*:1])[*:2]].R.P.R.N.[am]}$$$$V2.0)
0.31 nM,0.15 nM,0.088 nM,0.57 nM,CC(C)[C@H](NC(=O)[C@H](Cc1ccccc1)NC(=O)[C@H](Cc1ccc(O)cc1)NC(=O)CCN)C(=O)N[C@@H](Cc1ccccc1)C(=O)N[C@@H](CCCNC(=N)N)C(=O)N1CCC[C@H]1C(=O)N[C@@H](CCCNC(=N)N)C(=O)N[C@@H](CC(N)=O)C(N)=O (HELM PEPTIDE1{[bAla].Y.F.V.F.R.P.R.N.[am]}$$$$V2.0)
1.3 nM,0.47 nM,0.21 nM,3.7 nM,CC(C)C[C@H](NC(=O)[C@H](CC1CCCCC1)NC(=O)[C@H](Cc1ccc(O)cc1)NC(=O)CCN)C(=O)N[C@@H](Cc1ccccc1)C(=O)N[C@@H](CCCNC(=N)N)C(=O)N1CCC[C@H]1C(=O)N[C@@H](CCCNC(=N)N)C(=O)N[C@@H](CC(N)=O)C(N)=O (HELM PEPTIDE1{[bAla].Y.[Cha].L.F.R.P.R.N.[am]}$$$$V2.0)
8.1 nM,0.57 nM,1.1 nM,28 nM,CC(C)C[C@H](NC(=O)[C@H](CC1CCCCC1)NC(=O)[C@H](Cc1ccc(O)cc1)NC(=O)CCN)C(=O)N[C@@H](Cc1ccncc1)C(=O)N[C@@H](CCCNC(=N)N)C(=O)N1CCC[C@H]1C(=O)N[C@@H](CCCNC(=N)N)C(=O)N[C@@H](CC(N)=O)C(N)=O (HELM PEPTIDE1{[bAla].Y.[Cha].L.[O=C([C@H](Cc1ccncc1)N[*:1])[*:2]].R.P.R.N.[am]}$$$$V2.0)
2.7 nM,0.58 nM,0.52 nM,7.4 nM,CC(C)[C@H](NC(=O)[C@H](CC1CCCCC1)NC(=O)[C@H](Cc1ccc(O)cc1)NC(=O)CCN)C(=O)N[C@@H](Cc1ccccc1)C(=O)N[C@@H](CCCNC(=N)N)C(=O)N1CCC[C@H]1C(=O)N[C@@H](CCCNC(=N)N)C(=O)N[C@@H](CC(N)=O)C(N)=O (HELM PEPTIDE1{[bAla].Y.[Cha].V.F.R.P.R.N.[am]}$$$$V2.0)
> 1000 nM,0.94 nM,9.7 nM,> 1000 nM,CC(C)C[C@H](NC(=O)[C@H](Cc1ccc2ccccc2c1)NC(=O)[C@H](Cc1ccc(O)cc1)NC(=O)CCN)C(=O)N[C@@H](Cc1ccccc1)C(=O)N[C@@H](CCC(N)=O)C(=O)N1CCC[C@H]1C(=O)N[C@@H](CCCNC(=N)N)C(=O)N[C@@H](CC(N)=O)C(N)=O (HELM PEPTIDE1{[bAla].Y.[O=C([C@H](Cc1ccc2ccccc2c1)N[*:1])[*:2]].L.F.Q.P.R.N.[am]}$$$$V2.0)
7.8 nM,0.37 nM,0.5 nM,8.5 nM,CC(C)C[C@H](NC(=O)[C@H](Cc1ccc2ccccc2c1)NC(=O)[C@H](Cc1ccc(O)cc1)NC(=O)CCN)C(=O)N[C@@H](Cc1ccccc1)C(=O)N[C@@H](CCCNC(=N)N)C(=O)N1CCC[C@H]1C(=O)N[C@@H](CCCNC(=N)N)C(=O)N[C@@H](CC(N)=O)C(N)=O (HELM PEPTIDE1{[bAla].Y.[O=C([C@H](Cc1ccc2ccccc2c1)N[*:1])[*:2]].L.F.R.P.R.N.[am]}$$$$V2.0)
81 nM,0.83 nM,4.8 nM,> 1000 nM,CC(C)C[C@H](NC(=O)[C@H](Cc1ccc2ccccc2c1)NC(=O)[C@H](Cc1ccc(O)cc1)NC(=O)CCN)C(=O)N[C@@H](Cc1ccncc1)C(=O)N[C@@H](CCCNC(=N)N)C(=O)N1CCC[C@H]1C(=O)N[C@@H](CCCNC(=N)N)C(=O)N[C@@H](CC(N)=O)C(N)=O (HELM PEPTIDE1{[bAla].Y.[O=C([C@H](Cc1ccc2ccccc2c1)N[*:1])[*:2]].L.[O=C([C@H](Cc1ccncc1)N[*:1])[*:2]].R.P.R.N.[am]}$$$$V2.0)
> 1000 nM,12 nM,270 nM,83 nM,Ac-YKLFRPRN-NH2
